Test [1] is filed under the species Homo sapiens. The test can be described thus: Selectivity index, ratio of Ki for human recombinant 5-HT1B receptor to Ki for human recombinant sigma1 receptor.
The species entered for test [2] is Homo sapiens. Description: Selectivity index, ratio of Ki for human recombinant DOR receptor to Ki for human recombinant sigma1 receptor. The essentials: (§1)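 Both Ki values in each ratio come from NIMH Psychoactive Drug Screening Program radioligand binding. […] Other targets were given full binding curves, measured in triplicate, and Ki was taken from a sigmoidal curve fit. Some values were repeated in duplicate or triplicate independent experiments.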

Test [3] is filed under the species Homo sapiens. Description: Selectivity index, ratio of Ki for human recombinant 5-HT2C receptor to Ki for human recombinant sigma1 receptor.
Test [4] deals with Sodium-dependent dopamine transporter (Homo sapiens, UniProt Q01959). Description: Displacement of [3H]-Win35428 from human recombinant DAT receptor expressed in stable HEK cells at 10 uM after 90 mins by microbeta scintillation counting method relative to control. It is filed as cell-based. In general terms: Loss of bound radioactivity is the signal in a displacement assay; it reports binding, not function.

Test [5] deals with 661W. Description: Cytoprotective activity in mouse 661W cells assessed as inhibition of t-BHP induced oxidative stress by measuring in cell viability at 30 uM in presence of 10 uM of […] preincubated for 30 mins followed by compound addition and measured after 24 hrs by MTT assay. The format is functional, cell-based. The essentials: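 Same 661W oxidative-stress setup: 55 μM tBHP for 24 h with test agent at 30 μM, plus the σ1 antagonist BD1063 at 10 μM. Viability is read by MTT.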
On the technique in general: Tetrazolium assays rely on reduction of a dye to a coloured formazan, in cell work by metabolically active cells.

The species entered for test [6] is Homo sapiens. The test can be described thus: Selectivity index, ratio of Ki for human recombinant KOR receptor to Ki for human recombinant sigma1 receptor. The essentials: as §1
The species entered for test [7] is Homo sapiens. The test can be described thus: Selectivity index, ratio of Ki for human recombinant Muscarinic acetylcholine M5 receptor to Ki for human recombinant sigma1 receptor. The essentials: as §1
For test [8], the species on record is Homo sapiens. The test can be described thus: Selectivity index, ratio of Ki for human recombinant dopamine D1 receptor to Ki for human recombinant sigma1 receptor. The method in brief:
as §1

A further test has as its target D(3) dopamine receptor (Homo sapiens, UniProt P35462). Description: Displacement of [3H]-N-methylspiperone from human recombinant dopamine D3 receptor expressed in HEKT cells at 10 uM after 90 mins by microbeta scintillation counting method relative to control. It is filed as cell-based. The essentials:
(§2)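 Radioligand binding run by the NIMH Psychoactive Drug Screening Program. […] Otherwise Ki comes from sigmoidal curve fits of triplicate measurements in a single experiment, or is averaged over repeated experiments each run in triplicate.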

Test [9] deals with 661W. The test can be described thus: Cytoprotective activity in mouse 661W cells assessed as inhibition of t-BHP induced oxidative stress by measuring cell viability at 200 uM after 24 hrs by MTT assay (reference value: >50%). The format is functional, cell-based.
A further test addresses Histamine H1 receptor (Homo sapiens, UniProt P35367). The test can be described thus: Displacement of [3H]-Pyrilamine from human recombinant histamine H1 receptor expressed in stable HEK cells at 10 uM after 90 mins by microbeta scintillation counting method relative to control. It is filed as cell-based.
For test [10], the species on record is Homo sapiens. Description: Selectivity index, ratio of Ki for human recombinant adrenergic Alpha1B receptor to Ki for human recombinant sigma1 receptor. The essentials: as §1
For test [11], the species on record is Homo sapiens. Description: Selectivity index, ratio of Ki for human recombinant 5-HT6 receptor to Ki for human recombinant sigma1 receptor.
The next test addresses Mu-type opioid receptor (Homo sapiens, UniProt P35372). The test can be described thus: Displacement of [3H]-DAMGO from human recombinant MOR receptor expressed in stable HEK cells at 10 uM after 90 mins by microbeta scintillation counting method relative to control. The format is cell-based. The method in brief:
as §2

The target of test [12] is Kappa-type opioid receptor (Homo sapiens, UniProt P41145). Description: Displacement of [3H]-U69593 from human recombinant KOR receptor expressed in stable HEK cells at 10 uM after 90 mins by microbeta scintillation counting method relative to control. It is filed as cell-based.
For test [13], the species on record is Homo sapiens. Description: Selectivity index, ratio of Ki for human recombinant dopamine D3 receptor to Ki for human recombinant sigma1 receptor. The essentials: as §1
A short description of test [14]: Selectivity index, ratio of Ki for rat brain PBR receptor to Ki for human recombinant sigma1 receptor. The essentials:
as §1

The subject of test [15] is 661W. Description: Cytoprotective activity in mouse 661W cells assessed as inhibition of t-BHP induced oxidative stress by measuring increase in cell viability at 30 uM after 24 hrs by MTT assay (Rvb < 50%). It is filed as functional.
The species named for test [16] is Homo sapiens. The test can be described thus: Selectivity index, ratio of Ki for human recombinant 5-HT1E receptor to Ki for human recombinant sigma1 receptor.
The species named for test [17] is Homo sapiens. Description: Selectivity index, ratio of Ki for human recombinant DAT receptor to Ki for human recombinant sigma1 receptor.
Test [18] has as its system 661W. The test can be described thus: Cytoprotective activity in mouse 661W cells assessed as reduction in tBHP-induced ROS level at 10 to 30 uM after 2 hrs by […] fluorescent microscopic analysis. The format is functional, cell-based. The method in brief:
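661W cells seeded on coverslips for 18 h, then exposed 2 h to 55 μM tBHP with or without test agent or (+)-pentazocine. ROS are detected with CellROX green dye by epifluorescence, with DAPI marking nuclei. Fluorescence intensity is quantified as mean ± SD from three independent experiments, each run in duplicate.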

The species entered for test [19] is Homo sapiens. The test can be described thus: Selectivity index, ratio of Ki for human recombinant adrenergic Beta1 receptor expressed in Flp-In CHO to Ki for human recombinant sigma1 receptor. The essentials:
as §1

In test [20] the target is Alpha-2B adrenergic receptor (Homo sapiens) (UniProt P18089). Description: Displacement of [3H]-Rauwolscine from human recombinant adrenergic Alpha2B receptor expressed in HEKT cells at 10 uM after 90 mins by microbeta scintillation counting method relative to control. It is filed as cell-based.
The species named for test [21] is Homo sapiens. Description: Selectivity index, ratio of Ki for human recombinant dopamine D2 receptor to Ki for human recombinant sigma1 receptor. The method in brief:
as §1

Test [22] is filed under the species Homo sapiens. The test can be described thus: Selectivity index, ratio of Ki for human recombinant 5-HT7A receptor to Ki for human recombinant sigma1 receptor.
In test [23] the target is GABA-A receptor; anion channel. The test can be described thus: Displacement of [3H]-Muscimol from GABAA receptor in rat brain incubated for 90 mins by microbeta scintillation counting method. It is filed as tissue-based. The method in brief:
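Radioligand binding run by the NIMH Psychoactive Drug Screening Program. Otherwise Ki comes from sigmoidal curve fits of triplicate measurements in a single experiment, or is averaged over repeated experiments each run in triplicate.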

In test [24] the target is 5-hydroxytryptamine receptor 5A (Homo sapiens, UniProt P47898). Description: Displacement of [3H]-LSD from human recombinant 5-HT5A receptor expressed in Flp-In CHO cells at 10 uM after 90 mins by microbeta scintillation counting method relative to control. The format is cell-based. The essentials: as §2
For test [25], the target named is Beta-2 adrenergic receptor (Homo sapiens, UniProt P07550). The test can be described thus: Displacement of [3H]-CGP12177 from human recombinant adrenergic Beta2 receptor expressed in Flp-In HEK cells at 10 uM after 90 mins by microbeta scintillation counting method relative to control. The format is cell-based. The method in brief: as §2
The target of test [26] is Beta-1 adrenergic receptor (Homo sapiens, UniProt P08588). Description: Displacement of [125I]-pindolol from human recombinant adrenergic Beta1 receptor expressed in Flp-In CHO cells at 10 uM after 90 mins by microbeta scintillation counting method relative to control. It is filed as cell-based. The method in brief: as §2
For test [27], the target named is 5-hydroxytryptamine receptor 2A (Homo sapiens, UniProt P28223). Description: Displacement of [3H]-Ketanserin from human recombinant 5-HT2A receptor transiently expressed in HEKT cells at 10 uM after 90 mins by microbeta scintillation counting method relative to control. The format is cell-based. The method in brief:
as §2

The target in test [28] is 5-hydroxytryptamine receptor 7 (Homo sapiens, UniProt P34969). The test can be described thus: Displacement of [3H]-LSD from human recombinant 5-HT7 receptor expressed in stable HEK cells at 10 uM after 90 mins by microbeta scintillation counting method relative to control. It is filed as cell-based. The essentials:
as §2

Activity calls are given as the source filed them. No cut-off for these calls is given here.

Sequence of D(3) dopamine receptor (P35462 whole entry): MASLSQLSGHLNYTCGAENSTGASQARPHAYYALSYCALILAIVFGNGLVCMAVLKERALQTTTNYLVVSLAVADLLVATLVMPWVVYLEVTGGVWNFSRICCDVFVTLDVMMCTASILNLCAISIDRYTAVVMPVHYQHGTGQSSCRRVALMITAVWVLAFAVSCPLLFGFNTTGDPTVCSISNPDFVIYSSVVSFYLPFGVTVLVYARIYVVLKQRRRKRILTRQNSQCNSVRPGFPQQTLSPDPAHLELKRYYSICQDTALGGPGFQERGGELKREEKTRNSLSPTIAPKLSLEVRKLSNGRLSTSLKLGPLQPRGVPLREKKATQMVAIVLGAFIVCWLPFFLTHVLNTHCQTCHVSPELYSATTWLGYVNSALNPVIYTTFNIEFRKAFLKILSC
Sequence of Mu-type opioid receptor (P35372 whole entry): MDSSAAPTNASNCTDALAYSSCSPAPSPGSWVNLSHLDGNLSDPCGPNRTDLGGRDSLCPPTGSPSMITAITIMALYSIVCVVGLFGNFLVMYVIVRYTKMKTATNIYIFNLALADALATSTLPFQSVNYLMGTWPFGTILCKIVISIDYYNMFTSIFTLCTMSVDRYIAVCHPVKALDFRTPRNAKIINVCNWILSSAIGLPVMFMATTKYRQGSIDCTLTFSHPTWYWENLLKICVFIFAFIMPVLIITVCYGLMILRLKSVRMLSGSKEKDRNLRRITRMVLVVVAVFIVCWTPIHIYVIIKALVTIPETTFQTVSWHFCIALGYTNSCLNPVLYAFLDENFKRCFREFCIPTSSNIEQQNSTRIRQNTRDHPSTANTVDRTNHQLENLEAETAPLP
Sequence of Histamine H1 receptor (P35367 whole entry): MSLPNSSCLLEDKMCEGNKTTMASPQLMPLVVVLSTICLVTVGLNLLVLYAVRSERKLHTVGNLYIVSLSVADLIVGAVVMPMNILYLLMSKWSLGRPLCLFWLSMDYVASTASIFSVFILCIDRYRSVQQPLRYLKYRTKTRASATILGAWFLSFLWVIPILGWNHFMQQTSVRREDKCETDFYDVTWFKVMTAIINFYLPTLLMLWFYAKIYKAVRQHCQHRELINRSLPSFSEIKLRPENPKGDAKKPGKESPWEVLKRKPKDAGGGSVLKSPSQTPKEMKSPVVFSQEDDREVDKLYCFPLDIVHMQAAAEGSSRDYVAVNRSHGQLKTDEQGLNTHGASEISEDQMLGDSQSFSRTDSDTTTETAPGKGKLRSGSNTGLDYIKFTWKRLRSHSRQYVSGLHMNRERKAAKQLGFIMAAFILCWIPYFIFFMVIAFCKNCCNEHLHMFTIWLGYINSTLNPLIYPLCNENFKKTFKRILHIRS
Sequence of Kappa-type opioid receptor (P41145 whole entry): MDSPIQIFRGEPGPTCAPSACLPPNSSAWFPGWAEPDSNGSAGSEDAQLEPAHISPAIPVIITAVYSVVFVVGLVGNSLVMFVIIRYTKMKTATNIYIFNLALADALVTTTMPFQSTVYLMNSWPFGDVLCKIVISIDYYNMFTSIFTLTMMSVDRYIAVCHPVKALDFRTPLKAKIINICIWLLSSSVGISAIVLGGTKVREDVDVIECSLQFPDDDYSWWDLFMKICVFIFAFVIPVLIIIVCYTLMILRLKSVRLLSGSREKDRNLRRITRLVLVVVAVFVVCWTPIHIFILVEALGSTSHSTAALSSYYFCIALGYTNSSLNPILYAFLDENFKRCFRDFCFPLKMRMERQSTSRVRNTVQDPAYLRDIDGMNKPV
Sequence of Beta-1 adrenergic receptor (P08588 whole entry, looked up): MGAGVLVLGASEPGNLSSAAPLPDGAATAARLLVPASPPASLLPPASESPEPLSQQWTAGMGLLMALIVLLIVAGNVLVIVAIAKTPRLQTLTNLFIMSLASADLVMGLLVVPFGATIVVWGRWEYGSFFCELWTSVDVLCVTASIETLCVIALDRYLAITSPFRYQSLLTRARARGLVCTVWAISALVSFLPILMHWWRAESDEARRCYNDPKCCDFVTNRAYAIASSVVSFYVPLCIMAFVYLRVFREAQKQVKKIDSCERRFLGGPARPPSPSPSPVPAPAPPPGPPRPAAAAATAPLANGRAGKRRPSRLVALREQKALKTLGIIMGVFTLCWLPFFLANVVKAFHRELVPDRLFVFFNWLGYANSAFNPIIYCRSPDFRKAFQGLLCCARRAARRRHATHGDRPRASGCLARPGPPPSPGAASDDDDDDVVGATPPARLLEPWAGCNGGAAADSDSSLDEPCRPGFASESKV
Sequence of 5-hydroxytryptamine receptor 2A (P28223 whole entry): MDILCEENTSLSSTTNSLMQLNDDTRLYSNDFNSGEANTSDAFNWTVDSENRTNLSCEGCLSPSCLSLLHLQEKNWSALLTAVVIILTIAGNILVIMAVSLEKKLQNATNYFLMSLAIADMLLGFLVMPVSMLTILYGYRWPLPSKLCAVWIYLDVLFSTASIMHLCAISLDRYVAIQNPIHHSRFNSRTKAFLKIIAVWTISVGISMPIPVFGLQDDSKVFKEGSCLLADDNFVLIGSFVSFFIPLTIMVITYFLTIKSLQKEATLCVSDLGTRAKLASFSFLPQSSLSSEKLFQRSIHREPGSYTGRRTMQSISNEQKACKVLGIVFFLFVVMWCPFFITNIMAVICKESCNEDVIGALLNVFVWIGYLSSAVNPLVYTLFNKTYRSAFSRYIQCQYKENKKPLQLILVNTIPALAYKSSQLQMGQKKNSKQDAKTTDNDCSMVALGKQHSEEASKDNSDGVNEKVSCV
Sequence of Alpha-2B adrenergic receptor (Homo sapiens) (P18089 whole entry): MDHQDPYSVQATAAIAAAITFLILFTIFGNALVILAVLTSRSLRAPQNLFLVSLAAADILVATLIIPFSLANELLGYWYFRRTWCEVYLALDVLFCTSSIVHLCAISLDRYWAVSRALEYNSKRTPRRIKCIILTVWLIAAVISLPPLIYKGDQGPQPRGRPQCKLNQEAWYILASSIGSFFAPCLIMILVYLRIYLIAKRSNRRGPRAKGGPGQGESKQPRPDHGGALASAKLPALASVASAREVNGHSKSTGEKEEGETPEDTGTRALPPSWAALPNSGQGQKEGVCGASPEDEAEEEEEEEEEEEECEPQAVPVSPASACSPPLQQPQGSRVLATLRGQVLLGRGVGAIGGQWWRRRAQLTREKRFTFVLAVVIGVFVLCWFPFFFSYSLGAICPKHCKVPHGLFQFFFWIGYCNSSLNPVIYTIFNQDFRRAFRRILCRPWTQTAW
Sequence of Sodium-dependent dopamine transporter (Q01959 whole entry): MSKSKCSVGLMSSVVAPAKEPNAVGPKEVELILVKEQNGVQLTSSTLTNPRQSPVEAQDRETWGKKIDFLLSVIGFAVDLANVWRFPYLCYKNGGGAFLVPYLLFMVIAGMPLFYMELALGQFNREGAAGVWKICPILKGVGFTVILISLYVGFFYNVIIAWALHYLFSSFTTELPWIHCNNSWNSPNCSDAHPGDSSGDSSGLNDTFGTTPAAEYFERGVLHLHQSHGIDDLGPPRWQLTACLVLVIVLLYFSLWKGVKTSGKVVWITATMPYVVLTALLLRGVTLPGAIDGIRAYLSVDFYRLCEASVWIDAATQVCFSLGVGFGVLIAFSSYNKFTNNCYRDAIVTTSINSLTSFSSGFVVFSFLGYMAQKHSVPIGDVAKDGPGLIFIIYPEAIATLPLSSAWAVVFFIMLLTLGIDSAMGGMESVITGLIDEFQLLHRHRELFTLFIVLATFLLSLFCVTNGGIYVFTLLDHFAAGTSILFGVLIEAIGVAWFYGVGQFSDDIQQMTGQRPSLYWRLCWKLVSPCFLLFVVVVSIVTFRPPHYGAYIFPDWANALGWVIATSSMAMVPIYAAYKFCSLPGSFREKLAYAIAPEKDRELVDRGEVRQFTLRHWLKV
Sequence of 5-hydroxytryptamine receptor 7 (P34969 whole entry): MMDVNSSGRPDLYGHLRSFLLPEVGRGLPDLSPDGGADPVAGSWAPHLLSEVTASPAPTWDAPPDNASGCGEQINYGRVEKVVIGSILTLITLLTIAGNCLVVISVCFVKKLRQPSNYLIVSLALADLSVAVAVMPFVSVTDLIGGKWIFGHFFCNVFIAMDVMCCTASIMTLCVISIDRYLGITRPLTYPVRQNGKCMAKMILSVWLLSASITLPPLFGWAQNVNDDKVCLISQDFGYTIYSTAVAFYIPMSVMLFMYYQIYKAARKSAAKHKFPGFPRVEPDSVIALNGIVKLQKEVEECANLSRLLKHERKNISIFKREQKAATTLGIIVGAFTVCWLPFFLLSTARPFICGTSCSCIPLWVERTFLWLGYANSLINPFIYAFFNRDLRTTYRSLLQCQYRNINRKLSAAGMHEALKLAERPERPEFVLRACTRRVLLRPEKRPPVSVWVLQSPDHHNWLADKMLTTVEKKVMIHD
Sequence of 5-hydroxytryptamine receptor 5A (P47898 whole entry): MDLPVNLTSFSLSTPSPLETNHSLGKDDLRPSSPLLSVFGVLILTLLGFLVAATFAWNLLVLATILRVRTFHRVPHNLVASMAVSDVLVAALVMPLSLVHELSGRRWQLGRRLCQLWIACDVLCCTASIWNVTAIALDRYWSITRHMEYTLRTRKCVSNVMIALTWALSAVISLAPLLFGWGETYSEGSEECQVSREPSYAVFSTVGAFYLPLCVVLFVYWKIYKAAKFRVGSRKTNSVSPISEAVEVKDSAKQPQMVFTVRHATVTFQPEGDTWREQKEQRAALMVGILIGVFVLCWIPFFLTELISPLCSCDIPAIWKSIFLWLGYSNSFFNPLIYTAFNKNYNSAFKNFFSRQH
Sequence of Beta-2 adrenergic receptor (P07550 whole entry, looked up): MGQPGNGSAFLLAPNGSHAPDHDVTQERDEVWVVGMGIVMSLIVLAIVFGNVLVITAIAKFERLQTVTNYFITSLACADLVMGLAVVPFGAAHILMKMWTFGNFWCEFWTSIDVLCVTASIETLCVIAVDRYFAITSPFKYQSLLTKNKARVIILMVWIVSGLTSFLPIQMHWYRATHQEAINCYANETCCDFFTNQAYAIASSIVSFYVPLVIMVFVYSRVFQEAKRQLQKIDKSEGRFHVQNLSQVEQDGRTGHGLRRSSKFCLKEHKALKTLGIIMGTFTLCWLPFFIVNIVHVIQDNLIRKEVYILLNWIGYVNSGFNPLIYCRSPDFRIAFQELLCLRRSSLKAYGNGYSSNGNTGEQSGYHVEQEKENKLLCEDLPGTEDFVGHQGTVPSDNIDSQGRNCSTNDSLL

The term inhibition denotes how much of the control response was suppressed. One may read the pKi as the Ki on a negative log10 scale, so that one unit is a factor of ten. Low values mean a high Ki, high ones a low Ki. As for `COc1cc(OC)c2c(c1)OC[C@@]1(C)NCC[C@@H]21` (racemic), the Ratio Ki in the test listed under Homo sapiens [1], in the test listed under Homo sapiens [2], in the test filed under Homo sapiens [3], in the test filed under Homo sapiens [6], in the test listed under Homo sapiens [7] and in the test filed under Homo sapiens [8] was more than 20 in each case. The Ratio Ki (in the test listed under Homo sapiens [10]; in the test listed under Homo sapiens [11]; in the test filed under Homo sapiens [13]; in test [14]; in the test filed under Homo sapiens [16]; in the test listed under Homo sapiens [17]) was more than 20 throughout. Moreover, the Ratio Ki in the test filed under Homo sapiens [19], in the test filed under Homo sapiens [21] and in the test listed under Homo sapiens [22] was more than 20 in each case. In addition, the inhibition (in [4]; on D(3) dopamine receptor; at Histamine H1 receptor; on Mu-type opioid receptor; in test [12]; in test [20]) was less than 50% throughout. Moreover, the result with 661W [5] and in the test on 661W [9] was inactive. For the same molecule, in the test on 661W [15], the Activity is listed as more than 80%. The inhibition entry in the test with 661W [18] was “Active”. In addition, the negative-log Ki (pKi) in test [23] is recorded as less than 5.
For the molecule `CC[C@H]1c2cc(C)ccc2OC[C@@]1(C)N` (racemic), the inhibition (in [24]; in test [4]; in [25]; at D(3) dopamine receptor; at Histamine H1 receptor; at Mu-type opioid receptor) was less than 50% in each case. For the same molecule, the inhibition in [12], in test [26], in test [27], in test [28] and in test [20] was less than 50% in each case. Further, in test [23], the negative-log Ki (pKi) is reported as less than 5.
Take `CC[C@H]1c2cc(OC)ccc2CC[C@@]1(C)N` (racemic): the inhibition (at D(3) dopamine receptor; in [26]; in test [27]; in [28]) was less than 50% each time. This molecule displayed a pKi in test [23] of less than 5.

The values above are taken from ChEMBL document CHEMBL4304834, “3-Amino-chromanes and Tetrahydroquinolines as Selective 5-HT2B, 5-HT7, or σ1 Receptor Ligands” (ACS Med Chem Lett, 2019).
